According to ChEMBL document CHEMBL5346886 (Eur J Med Chem, 2023):
≈ marks a conversion by molar mass, not a printed value. Calls of active or inactive are those of the source. No cut-off for these calls is given here.

Legend:
[1] = tested on: Transmissible gastroenteritis virus; experiment: Antiviral activity against Transmissible gastroenteritis virus infected in ST cells assessed as reduction in viral copy pre-infected with cells for 1 hrs followed by compound addition and measured after 48 hrs by RT-qPCR analysis; assay type: functional, organism-based; conditions: Alphacoronavirus 1, ST
Procedure, shortened: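 CRFK cells (CCoV, FIPV) or ST cells (TGEV) were grown in DMEM with 10% FBS at 37 °C, 5% CO2. At 80% confluence they were washed in serum-free medium and infected at MOI 0.01 for 1 h at 37 °C. Compounds were then added at 0.1–100 μmol/L, with DMSO as blank. After 48 h, cells and supernatants were analysed by qRT-PCR. Inhibition came from viral copy number, and EC50 from curve fitting.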

[2] = Drug distribution in BALB/c mouse lung assessed as hydrolyzed GS-441524 metabolite at 200 mg/kg, po administered as single dose and measured after 1 hrs by LC-MS/MS analysis; assay type: ADME, organism-based; conditions: in vivo
[3] = tested on: Murine hepatitis virus; experiment: Antiviral activity against murine hepatitis virus-A59 infected in BALB/c mouse assessed as reduction in IL-1beta production in liver at 10 to 100 mg/kg, po administered once daily one hour post infection and measured after 3 days by ELISA analysis; assay type: functional, organism-based; conditions: dose 10-100 mg/kg, time 3.0 day
Procedure, shortened: (§1)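 MHV-A59 was inoculated intranasally into male BALB/c mice (30 μL, TCID50 = 10−7.125/100 μL), with oral dosing once daily from 1 hpi for four days. At 3 dpi, 0.1 g lung or liver from 4 mice per group was homogenized in 0.9 mL water at 4 °C and centrifuged. Supernatant IFN-β was read by ELISA; TNF-α, IFN-γ, IL-1β, IL-6 and CXCL10 by multi-analyte kit, with OD 450 nm against standards.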

[4] = tested on: Murine hepatitis virus; experiment: Antiviral activity against murine hepatitis virus-A59 infected in BALB/c mouse assessed as reduction in CXCL10 production in lungs at 200 mg/kg, po administered once daily one hour post infection and measured after 3 days by ELISA analysis; assay type: functional, organism-based; conditions: time 3.0 day; procedure, shortened: as §1
[5] = Solubility of the compound; assay type: physicochemical
[6] = Drug distribution in BALB/c mouse plasma assessed as hydrolyzed ibuprofen metabolite at 200 mg/kg, po administered as single dose and measured after 1 hrs by LC-MS/MS analysis; assay type: ADME, organism-based; conditions: in vivo
[7] = tested on: Murine hepatitis virus; experiment: Antiviral activity against murine hepatitis virus-A59 infected in BALB/c mouse assessed as alleviation of necrotic debris in lungs at 200 mg/kg, po administered once daily one hour post infection and measured after 3 days by H&E staining based analysis; assay type: functional, organism-based; conditions: time 3.0 day
Procedure, shortened: (§2)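 In male BALB/c mice (3–4 weeks), MHV-A59 was given intranasally (30 μL, TCID50 = 10−7.125/100 μL). Oral dosing once daily in a Cremophor EL/PBS/DMSO vehicle began at 1 hpi and lasted four days. At 3 dpi, lungs and livers from 4 mice per group were fixed in zinc formalin and paraffin-embedded. Sections of about 4 μm were stained with H&E and examined at 200× and 400×.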

[8] = Drug distribution in BALB/c mouse plasma assessed as hydrolyzed GS-441524 metabolite at 200 mg/kg, po administered as single dose and measured after 1 hrs by LC-MS/MS analysis; assay type: ADME, organism-based; conditions: in vivo
[9] = tested on: Murine hepatitis virus; experiment: Antiviral activity against murine hepatitis virus-A59 infected in BALB/c mouse assessed as inhibition of viral titer in liver at 10 to 200 mg/kg, po administered once daily one hour post infection and measured after 3 days by qRT-PCR analysis; assay type: functional, organism-based; conditions: dose 10-200 mg/kg, time 3.0 day
Procedure, shortened: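 SPF male BALB/c mice aged 3–4 weeks were put under isoflurane and inoculated intranasally with 30 μL MHV-A59 (TCID50 = 10−7.125/100 μL) in PBS. Oral dosing once daily in 15% Cremophor EL/82.5% PBS/2.5% DMSO started at 1 hpi and ran for four days; groups had 12 mice. At 3 dpi, 4 mice per group were killed and lung and liver M-gene copies measured by qRT-PCR.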

[10] = tested on: Murine hepatitis virus; experiment: Antiviral activity against murine hepatitis virus-A59 infected in BALB/c mouse assessed as reduction in IL-1beta production in lungs at 200 mg/kg, po administered once daily one hour post infection and measured after 3 days by ELISA analysis; assay type: functional, organism-based; conditions: time 3.0 day; procedure, shortened: as §1
[11] = tested on: Murine hepatitis virus; experiment: Antiviral activity against Murine hepatitis virus-A59 infected in mouse L929 cells assessed as reduction in viral copy pre-infected with cell for 1 hrs followed by compound addition and measured after 48 hrs by RT-qPCR analysis; assay type: functional, organism-based; conditions: Murine coronavirus
Procedure, shortened: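 L929 cells in DMEM with 10% FBS were washed serum-free at 80% confluence and infected with MHV-A59 at MOI 0.01 for 1 h at 37 °C. Compounds were added at 0.1–100 μmol/L, with DMSO as blank control. After 48 h at 37 °C, the viral M gene in supernatant was measured by qRT-PCR. Percent inhibition was derived from copy number and EC50 from curve fitting.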

[12] = tested on: Murine hepatitis virus; experiment: Antiviral activity against murine hepatitis virus-A59 infected in BALB/c mouse assessed as remission of fulminant hepatitis in liver at 200 mg/kg, po administered once daily one hour post infection and measured after 3 days by H&E staining based analysis; assay type: functional, organism-based; conditions: time 3.0 day; procedure, shortened: as §2
[13] = tested on: Murine hepatitis virus; experiment: Antiviral activity against murine hepatitis virus-A59 infected in BALB/c mouse model of acute liver injury assessed as reduction in plasma AST level at 10 to 200 mg/kg, po administered once daily one hour post infection and measured after 3 days; assay type: functional, organism-based; conditions: dose 10-200 mg/kg, time 3.0 day
Procedure, shortened: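 Male BALB/c mice were infected intranasally with MHV-A59 (30 μL, TCID50 = 10−7.125/100 μL) and dosed orally once daily from 1 hpi for four days in 15% Cremophor EL/82.5% PBS/2.5% DMSO. At 3 dpi, blood from 4 euthanized mice per group was left to clot at room temperature and centrifuged. Serum ALT and AST were measured on a clinical chemistry analyzer.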

[14] = Drug distribution in BALB/c mouse liver assessed as hydrolyzed GS-441524 metabolite at 200 mg/kg, po administered as single dose and measured after 1 hrs by LC-MS/MS analysis; assay type: ADME, organism-based; conditions: in vivo
[15] = Drug metabolism in Sprague-Dawley rat assessed as hydrolysis-mediated ibuprofen metabolite formation at 25 mg/kg, po administered as single dose and measured after 24 hrs by LC-MS/MS analysis; assay type: ADME, organism-based; conditions: in vivo
Procedure, shortened: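 Male SD rats (n = 3), fasted 12 h, dosed intragastrically; jugular vein blood into EDTA-K2 tubes at 0.25, 0.5, 1, 2, 3, 4, 6, 8 and 24 h; plasma protein-precipitated with acetonitrile, filtered, analytes measured by LC/MS/MS; noncompartmental PK analysis; mean ± SD.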

[16] = tested on: Murine hepatitis virus; experiment: Antiviral activity against murine hepatitis virus-A59 infected in BALB/c mouse assessed as reduction in TNF-alpha production in liver at 10 to 100 mg/kg, po administered once daily one hour post infection and measured after 3 days by ELISA analysis; assay type: functional, organism-based; conditions: dose 10-100 mg/kg, time 3.0 day; procedure, shortened: as §1
[17] = tested on: Murine hepatitis virus; experiment: Antiviral activity against murine hepatitis virus-A59 infected in BALB/c mouse assessed as alleviation of interstitial pneumonia in lungs at 200 mg/kg, po administered once daily one hour post infection and measured after 3 days by H&E staining based analysis; assay type: functional, organism-based; conditions: time 3.0 day; procedure, shortened: as §2
[18] = tested on: Murine hepatitis virus; experiment: Antiviral activity against murine hepatitis virus-A59 infected in BALB/c mouse assessed as reduction in IL-6 production in liver at 10 to 100 mg/kg, po administered once daily one hour post infection and measured after 3 days by ELISA analysis; assay type: functional, organism-based; conditions: dose 10-100 mg/kg, time 3.0 day; procedure, shortened: as §1

In the case of `CC(C)Cc1ccc(C(C)C(=O)OC[C@H]2O[C@@](C#N)(c3ccc4c(N)ncnn34)[C@H](O)[C@@H]2O)cc1` (stereo partly drawn), the EC50 [1] is reported as 3780 nM, the Drug uptake [2] is reported as “Active” and the Activity [3] is reported as “Active”. The Activity [4] was “Active”, the solubility [5] was 49.9 µM (≈ 23.9 µg/mL) and the Drug uptake [6] was “Active”. The Activity [7] was “Active”, the Drug uptake [8] was “Active” and the Activity [9] was “Active”. For the same molecule, the Activity [10] was “Active”, the EC50 [11] was 1150 nM and the Activity [12] was “Active”. The Activity [13] was “Active”, the Drug uptake [14] was “Active” and the Drug metabolism [15] was “Metabolite_Detected”. For the same molecule, the Activity [16] was “Active”, the Activity [17] was “Active” and the Activity [18] was “Active”.
